# Measured values of several laboratories.
# Compare with care: the assays were run in different laboratories.
# Cell line: HepG2
# Effect on: cell growth or viability
SMILES,technique,tested at,time,quantity,result
CC(=NNC(=O)c1ccccc1O)c1ccc(Nc2nnc(-c3ccc(Cl)cc3)c3ccccc23)cc1,MTT,1.25 µM,24 h,viability,87.2%
COc1ccc(-c2cc(-c3ccc(OC)cc3)c3c(=O)n(C)c(=O)n(C)c3n2)cc1,MTT,,48 h,IC50,17.3 µM
CCOC(=O)c1nn(-c2cccc(Cl)c2)/c(=N/N=C(\C)c2ccc(NC(=O)c3ccccc3)cc2)s1,MTT,5 µM,,viability,3%
CC(=NNC(N)=S)c1ccc(Nc2nnc(-c3ccc(Cl)cc3)c3ccccc23)cc1,MTT,1.25 µM,,cell death,92.3%
COc1ccc(-c2cc(-c3ccc(Br)cc3)c3c(=O)[nH]c(=O)[nH]c3n2)cc1,MTT,,48 h,IC50,11.2 µM
CC(=NNC(=O)c1cccnc1)c1ccc(Nc2nnc(-c3ccc(Cl)cc3)c3ccccc23)cc1,MTT,0.625 µM,24 h,viability,49.9%
CC(=NNC(=O)COc1ccc2c(C)c(Cc3ccccc3)c(=O)oc2c1C)c1ccc(Br)cc1,MTT,6.3 µg/mL,,viability,50.6%
COc1ccc(-c2cc(-c3ccc(Cl)cc3)c3c(=O)n(C)c(=O)n(C)c3n2)cc1,MTT,,48 h,IC50,17.3 µM
CC(=NNC(=O)c1ccncc1)c1ccc(Nc2nnc(-c3ccc(Cl)cc3)c3ccccc23)cc1,MTT,78 nM,,cell death,3.16%
CCOC(=O)c1nn(-c2cccc(Cl)c2)/c(=N/N=C(\C)c2ccc(NC(=O)c3ccc(Cl)cc3)cc2)s1,MTT,0.625 µM,,viability,2.86%
CC(=NNC(=S)Nc1ccccc1)c1ccc(Nc2nnc(-c3ccc(Cl)cc3)c3ccccc23)cc1,MTT,1.25 µM,,cell death,50%
COc1ccc(-c2cc(-c3ccc(Br)cc3)c3c(=O)n(C)c(=O)n(C)c3n2)cc1,MTT,,48 h,IC50,8.49 µM
O=C(C=Cc1ccccc1)Nc1ccc(Oc2nnc(-c3ccc(Cl)cc3)c3ccccc23)cc1,MTT,1.25 µM,24 h,viability,37.4%
CN(C)c1cc(NC(=O)CCc2ccccc2)c(O)c2c1C[C@H]1C[C@H]3[C@H](N(C)C)C(O)=C(C(N)=O)C(=O)[C@@]3(O)C(O)=C1C2=O,ATP luminescence,,72 h,IC50,165 µg/mL
CC(=O)Nc1ccc(/C(C)=N/N=c2\sc(C(C)=O)nn2-c2ccc(C)cc2)cc1,MTT,1.25 µM,,viability,99.8%
CN(C)c1cc(NC(=O)Cc2cscn2)c(O)c2c1C[C@H]1C[C@H]3[C@H](N(C)C)C(O)=C(C(N)=O)C(=O)[C@@]3(O)C(O)=C1C2=O,ATP luminescence,,72 h,IC50,75.8 µg/mL
O=C(Nc1ccccc1)Nc1ccc(Oc2nnc(-c3ccc(Cl)cc3)c3ccccc23)cc1,MTT,5 µM,,cell death,94.9%
CC(=O)c1nn(-c2ccccc2Cl)/c(=N/N=C(\C)c2ccc(NC(=O)c3ccccc3)cc2)s1,MTT,2.5 µM,,viability,6.09%
C/C(=N\N=C1/NC(=O)/C(=C\c2ccc(F)cc2)S1)c1ccccn1,SRB,100 µg/mL,48 h,inhibition,57.6%
Cc1ccc(-c2cc(-c3c(Cl)cccc3Cl)c3c(=O)[nH]c(=O)[nH]c3n2)cc1,MTT,,48 h,IC50,42.7 µM
CC(=O)c1nn(-c2ccc(C)cc2)/c(=N/N=C(\C)c2ccc(NC(=O)c3ccccc3)cc2)s1,MTT,0.156 µM,,viability,28.5%
